Assay results reported in ChEMBL document CHEMBL4715795, “Urolinin: The First Linear Peptidic Urotensin-II Receptor Agonist” (J Med Chem, 2016).
pEC50, pIC50: −log10 of the molar value. Peptide text beside a SMILES is read from it.

What was measured:
Urotensin-2 receptor [1] = molecular target: T1, Urotensin-2 receptor (Homo sapiens, UniProt Q9UKP6); experiment: Displacement of [125I-Tyr9]-U-II from human U-IIR expressed in HEK293-A cells incubated for 30 mins by gamma counting based competition radioligand binding assay; type: cell-based
T1 sequence (Q9UKP6 whole entry): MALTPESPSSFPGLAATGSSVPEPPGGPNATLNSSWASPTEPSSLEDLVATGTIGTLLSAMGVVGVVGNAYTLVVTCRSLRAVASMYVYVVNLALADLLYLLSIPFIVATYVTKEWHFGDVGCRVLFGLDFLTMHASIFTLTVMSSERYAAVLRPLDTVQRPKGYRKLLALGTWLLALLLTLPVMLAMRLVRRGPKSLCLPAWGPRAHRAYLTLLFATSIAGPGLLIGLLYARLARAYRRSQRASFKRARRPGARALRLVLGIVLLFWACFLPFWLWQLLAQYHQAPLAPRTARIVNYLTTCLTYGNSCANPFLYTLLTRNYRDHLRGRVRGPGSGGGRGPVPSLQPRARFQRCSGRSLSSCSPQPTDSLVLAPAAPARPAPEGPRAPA

Urotensin-2 receptor [2] = molecular target: T1, Urotensin-2 receptor; experiment: Agonist activity at human U-IIR expressed in HEK293-A cells by Fluo4-AM dye based intracellular calcium mobilization assay; type: functional, cell-based
[3] = molecular target: Somatostatin receptor type 1 (Homo sapiens, UniProt P30872); experiment: Displacement of [125I-Tyr11]-SS14 from human SSTR1 expressed in HEK293-A cells incubated for 30 mins by gamma counting based competition radioligand binding assay; type: cell-based
How it was run: (§1)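 Competition binding on HEK293A cells overexpressing the given human SSTR subtype, seeded overnight. Binding buffer: 50 mM Tris-HCl pH 7.4, 5 mM MgCl2, 1 mM CaCl, 0.5% BSA, protease inhibitors. 100000 cpm [125I-Tyr11]-SS14 (chloramine-T iodinated, HPLC-purified) with varying competitor, 30 min at 37 °C. Cells washed four times in cold buffer, lysed in 1 N NaOH, gamma counted. Mean ± SD, three experiments in duplicate.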

[4] = molecular target: Somatostatin receptor type 3 (Homo sapiens, UniProt P32745); experiment: Displacement of [125I-Tyr11]-SS14 from human SSTR3 expressed in HEK293-A cells incubated for 30 mins by gamma counting based competition radioligand binding assay; type: cell-based; how it was run: as §1
[5] = molecular target: Somatostatin receptor type 5 (Homo sapiens, UniProt P35346); experiment: Displacement of [125I-Tyr11]-SS14 from human SSTR5 expressed in HEK293-A cells incubated for 30 mins by gamma counting based competition radioligand binding assay; type: cell-based; how it was run: as §1
[6] = molecular target: Somatostatin receptor type 2 (Homo sapiens, UniProt P30874); experiment: Displacement of [125I-Tyr11]-SS14 from human SSTR2 expressed in HEK293-A cells incubated for 30 mins by gamma counting based competition radioligand binding assay; type: cell-based; how it was run: as §1
[7] = Half life in 25% human serum by RP-HPLC analysis; type: ADME, cell-free
How it was run: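 Peptide at 50 μg/mL final in RPMI with 25% (v/v) human serum, pre-equilibrated at 37 °C. Samples taken at set times into 6% TCA, iced 15 min, spun at 18000g. Supernatant run on C18 RP-HPLC, 25–80% acetonitrile gradient over 15 min at 30 °C, absorbance at 214 and 280 nm.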

[8] = molecular target: T2, Urotensin-2 receptor (Homo sapiens) (UniProt Q9UKP6); experiment: Agonist activity at human U-IIR expressed in HEK293-A cells at 500 nM by Fluo4-AM dye based intracellular calcium mobilization assay relative to control; settings: filed as agonist, dose nM 500
T2 sequence (whole entry): T1 sequence (Q9UKP6 whole entry)

[9] = molecular target: T2, Urotensin-2 receptor (Homo sapiens); experiment: Agonist activity at human U-IIR expressed in HEK293-A cells at 500 nM by Fluo4-AM dye based intracellular calcium mobilization assay relative to control; type: functional, cell-based; settings: filed as agonist

Sequence of Somatostatin receptor type 1 (P30872 whole entry): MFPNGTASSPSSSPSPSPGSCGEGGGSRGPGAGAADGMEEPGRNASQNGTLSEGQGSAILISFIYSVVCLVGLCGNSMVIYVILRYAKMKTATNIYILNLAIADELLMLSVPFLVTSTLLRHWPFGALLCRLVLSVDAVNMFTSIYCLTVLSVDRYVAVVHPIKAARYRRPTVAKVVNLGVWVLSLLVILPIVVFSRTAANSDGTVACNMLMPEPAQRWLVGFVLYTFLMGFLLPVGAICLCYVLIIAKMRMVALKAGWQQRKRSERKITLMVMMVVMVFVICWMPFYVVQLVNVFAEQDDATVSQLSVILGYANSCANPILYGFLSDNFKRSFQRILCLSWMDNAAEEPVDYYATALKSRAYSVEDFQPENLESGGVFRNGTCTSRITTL
Sequence of Somatostatin receptor type 5 (P35346 whole entry): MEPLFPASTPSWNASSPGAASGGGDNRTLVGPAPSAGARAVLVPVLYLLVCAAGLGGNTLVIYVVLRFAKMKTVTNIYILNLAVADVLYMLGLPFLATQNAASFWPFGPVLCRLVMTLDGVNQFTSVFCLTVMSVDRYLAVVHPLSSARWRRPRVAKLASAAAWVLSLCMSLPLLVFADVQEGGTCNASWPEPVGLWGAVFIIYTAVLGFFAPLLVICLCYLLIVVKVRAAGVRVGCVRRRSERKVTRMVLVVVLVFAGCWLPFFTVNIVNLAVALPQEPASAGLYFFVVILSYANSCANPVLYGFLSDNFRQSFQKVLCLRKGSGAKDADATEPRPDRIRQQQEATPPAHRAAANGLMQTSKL
Sequence of Somatostatin receptor type 3 (P32745 whole entry): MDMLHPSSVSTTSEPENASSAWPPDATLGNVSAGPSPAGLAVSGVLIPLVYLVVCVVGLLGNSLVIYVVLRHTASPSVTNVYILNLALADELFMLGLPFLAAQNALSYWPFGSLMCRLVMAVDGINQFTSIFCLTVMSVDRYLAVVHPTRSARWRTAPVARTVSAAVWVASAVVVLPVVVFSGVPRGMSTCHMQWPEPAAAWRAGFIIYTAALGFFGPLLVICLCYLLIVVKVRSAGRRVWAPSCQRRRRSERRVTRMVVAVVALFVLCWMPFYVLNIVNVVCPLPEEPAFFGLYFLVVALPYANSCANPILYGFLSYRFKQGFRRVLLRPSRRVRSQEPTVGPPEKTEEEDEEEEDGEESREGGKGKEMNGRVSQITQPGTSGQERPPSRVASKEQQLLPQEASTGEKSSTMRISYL
Sequence of Somatostatin receptor type 2 (P30874 whole entry): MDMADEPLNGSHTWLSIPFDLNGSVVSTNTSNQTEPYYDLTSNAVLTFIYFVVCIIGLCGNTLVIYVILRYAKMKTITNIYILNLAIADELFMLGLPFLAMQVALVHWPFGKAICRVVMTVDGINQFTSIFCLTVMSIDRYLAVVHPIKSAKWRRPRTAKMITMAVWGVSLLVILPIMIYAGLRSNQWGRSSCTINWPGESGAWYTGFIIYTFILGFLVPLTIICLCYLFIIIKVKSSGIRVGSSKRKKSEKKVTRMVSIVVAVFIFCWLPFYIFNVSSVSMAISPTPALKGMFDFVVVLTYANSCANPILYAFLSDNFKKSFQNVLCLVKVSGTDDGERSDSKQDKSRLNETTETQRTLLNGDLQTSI

| %max [8] [%] | %max [9] [%] | SMILES | pIC50 (Urotensin-2 receptor [1]) | pEC50 (Urotensin-2 receptor [2]) | pIC50 [3] | pIC50 [4] | pIC50 [5] | pIC50 [6] | half-life [7] [h] |
| --- | --- | --- | --- | --- | --- | --- | --- | --- | --- |
|  |  | CC(C)[C@H](NC(=O)[C@@H]1CSSC[C@H](NC(=O)[C@H](CC(=O)O)NC(=O)[C@@H]2CCCN2C(=O)[C@@H](NC(=O)[C@@H](N)CCC(=O)O)[C@@H](C)O)C(=O)N[C@@H](Cc2ccccc2)C(=O)N[C@@H](Cc2c[nH]c3ccccc23)C(=O)N[C@@H](CCCCN)C(=O)N[C@@H](Cc2ccc(O)cc2)C(=O)N1)C(N)=O | 8.70 | 8.84 | 4.98 | 5.06 | 5.12 | 5.53 | 3.48 |
|  |  | CC[C@H](NC(=O)[C@H](Cc1ccc(O)c([N+](=O)[O-])c1)NC(=O)[C@H](CCCCN)NC(=O)[C@H](Cc1c[nH]c2ccccc12)NC(=O)[C@H](Cc1c[nH]c2ccccc12)NC(=O)[C@H](N)CC(N)=O)C(N)=O | 6.22 | 8.32 | 5.17 | 5.22 | 4.55 | 4.43 | 22 |
| 57 | 57 | CC(=O)N[C@@H](Cc1ccccc1)C(=O)N[C@@H](Cc1c[nH]c2ccccc12)C(=O)N[C@@H](CCCCN)C(=O)N[C@@H](Cc1ccc(O)cc1)C(N)=O (Ac-FWKY-NH2) |  |  |  |  |  |  |  |
